Test results taken from ChEMBL document CHEMBL4431346, “2-Oxoamide inhibitors of cytosolic group IVA phospholipase A2 with reduced lipophilicity” (Bioorg Med Chem, 2016).

Columns and labels:
[1] = biological target: T1, Cytosolic phospholipase A2 (Homo sapiens) (UniProt P47712); assay: Inhibition of human group 4A cPLA2 using PAPC/[14C]-labeled PAPC as substrate at 0.091 mole fraction after 30 mins by mixed micelle-based assay relative to control
T1 sequence (whole entry): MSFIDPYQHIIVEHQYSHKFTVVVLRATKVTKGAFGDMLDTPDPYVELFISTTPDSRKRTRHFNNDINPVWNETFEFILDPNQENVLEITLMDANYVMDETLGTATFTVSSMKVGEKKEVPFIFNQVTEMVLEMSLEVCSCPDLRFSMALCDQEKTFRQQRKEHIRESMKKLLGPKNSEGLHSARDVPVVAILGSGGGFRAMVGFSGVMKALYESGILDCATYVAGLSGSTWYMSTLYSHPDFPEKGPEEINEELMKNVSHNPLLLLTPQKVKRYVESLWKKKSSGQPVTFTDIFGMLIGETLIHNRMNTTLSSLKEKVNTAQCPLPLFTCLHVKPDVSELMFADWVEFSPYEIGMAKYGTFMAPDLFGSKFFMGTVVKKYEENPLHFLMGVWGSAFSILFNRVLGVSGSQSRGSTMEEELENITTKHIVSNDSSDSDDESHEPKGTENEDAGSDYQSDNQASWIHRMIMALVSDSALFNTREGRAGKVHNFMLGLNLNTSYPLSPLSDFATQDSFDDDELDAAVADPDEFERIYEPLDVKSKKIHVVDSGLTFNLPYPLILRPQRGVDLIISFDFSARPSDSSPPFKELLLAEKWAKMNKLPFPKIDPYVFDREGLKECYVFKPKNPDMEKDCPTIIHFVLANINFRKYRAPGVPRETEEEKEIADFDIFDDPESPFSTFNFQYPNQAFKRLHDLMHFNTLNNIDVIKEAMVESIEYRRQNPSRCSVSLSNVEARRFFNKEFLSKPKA
Summary of the method: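 Screened at 0.091 mole fraction inhibitor against human GIVA cPLA2. Micelles: 400 μM Triton X-100, 97 μM PAPC, 1.8 μM 14C-PAPC, 3 μM PIP2 in 100 mM HEPES pH 7.5 with 90 μM CaCl2, 2 mM DTT and 0.1 mg/ml BSA. Average percent inhibition is reported; 25% or less is designated N.D.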

[2] = species: Homo sapiens; assay: Inhibition of human group 5 sPLA2 using PAPC/[14C]-labeled PAPC as substrate at 0.091 mole fraction after 30 mins by mixed micelle-based assay relative to control
Summary of the method: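 Human GV sPLA2 was tested at 0.091 mole fraction inhibitor in mixed micelles of 400 μM Triton X-100, 98.3 μM PAPC and 1.7 μM 14C-labeled PAPC. Average percent inhibition is reported; 25% or less is designated N.D.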

[3] = biological target: T2, 85/88 kDa calcium-independent phospholipase A2 (Homo sapiens) (UniProt O60733); assay: Inhibition of human group 6A iPLA2 using PAPC/[14C]-labeled PAPC as substrate at 0.091 mole fraction after 30 mins by mixed micelle-based assay relative to control
T2 sequence (whole entry): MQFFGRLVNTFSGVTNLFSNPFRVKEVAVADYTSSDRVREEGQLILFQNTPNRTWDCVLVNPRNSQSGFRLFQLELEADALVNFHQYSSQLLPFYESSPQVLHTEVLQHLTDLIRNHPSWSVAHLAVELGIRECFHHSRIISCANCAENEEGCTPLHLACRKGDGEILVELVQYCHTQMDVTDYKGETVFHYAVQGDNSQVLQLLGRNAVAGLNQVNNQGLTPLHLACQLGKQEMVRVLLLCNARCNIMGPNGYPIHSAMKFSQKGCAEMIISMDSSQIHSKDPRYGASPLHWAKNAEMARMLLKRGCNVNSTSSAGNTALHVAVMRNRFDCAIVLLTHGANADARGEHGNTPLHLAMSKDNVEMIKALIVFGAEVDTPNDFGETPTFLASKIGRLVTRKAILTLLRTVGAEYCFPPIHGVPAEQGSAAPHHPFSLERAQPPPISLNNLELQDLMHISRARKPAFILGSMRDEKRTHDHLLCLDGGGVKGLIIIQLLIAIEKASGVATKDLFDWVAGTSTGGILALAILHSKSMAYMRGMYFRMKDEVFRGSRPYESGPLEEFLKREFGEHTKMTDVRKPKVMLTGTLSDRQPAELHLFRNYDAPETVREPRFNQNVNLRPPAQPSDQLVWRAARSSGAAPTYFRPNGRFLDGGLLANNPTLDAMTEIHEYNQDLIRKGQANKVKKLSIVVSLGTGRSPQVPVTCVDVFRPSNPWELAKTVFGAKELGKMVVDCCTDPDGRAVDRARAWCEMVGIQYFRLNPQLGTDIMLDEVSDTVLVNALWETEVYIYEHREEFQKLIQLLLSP
Summary of the method: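 Human GVIA iPLA2 was single-point screened at 0.091 inhibitor mole fraction. Micelles: 400 μM Triton X-100, 98.3 μM PAPC, 1.7 μM 14C-PAPC in 100 mM HEPES pH 7.5, 2 mM ATP, 4 mM DTT. Average percent inhibition is given; 25% or less is treated as no inhibition (N.D.).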

[4] = biological target: T1, Cytosolic phospholipase A2 (Homo sapiens); assay: Inhibition of human group 4A cPLA2 using [14C]-labeled PAPC as substrate after 30 mins by mixed micelle assay based liquid scintillation counting
Summary of the method: (§1)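 Human GIVA cPLA2 in mixed micelles: 400 μM Triton X-100, 97 μM PAPC, 1.8 μM 14C-labeled PAPC and 3 μM PIP2. Buffer was 100 mM HEPES pH 7.5 with 90 μM CaCl2, 2 mM DTT and 0.1 mg/ml BSA. XI(50) is the inhibitor mole fraction in the total substrate interface giving 50% inhibition. It was measured only for compounds exceeding 85% inhibition at the 0.091 screen.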

[5] = biological target: T1, Cytosolic phospholipase A2 (Homo sapiens); assay: Inhibition of human group 4A cPLA2 using PAPC/[14C]-labeled PAPC as substrate after 30 mins by mixed micelle-based assay; summary of the method: as §1
[6] = biological target: T1, Cytosolic phospholipase A2 (Homo sapiens); assay: Inhibition of human group 4A cPLA2 using PAPC as substrate preincubated for 5 mins with substrate followed by enzyme addition for 30 mins by mixed micelle-based assay; summary of the method: as §1
[7] = biological target: T2, 85/88 kDa calcium-independent phospholipase A2 (Homo sapiens); assay: Inhibition of human group 6A iPLA2 using PAPC/[14C]-labeled PAPC as substrate after 30 mins by mixed micelle-based assay
Summary of the method: (§2)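 For human GVIA iPLA2, micelles held 400 μM Triton X-100, 98.3 μM PAPC and 1.7 μM 14C-PAPC. Buffer was 100 mM HEPES pH 7.5 with 2 mM ATP and 4 mM DTT. XI(50) is the inhibitor mole fraction in the total substrate interface causing 50% inhibition. It was determined for compounds exceeding 85% inhibition at 0.091 mole fraction.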

[8] = biological target: T2, 85/88 kDa calcium-independent phospholipase A2 (Homo sapiens); assay: Inhibition of human group 6A iPLA2 using PAPC as substrate preincubated for 5 mins with substrate followed by enzyme addition for 30 mins by mixed micelle-based assay; summary of the method: as §2

inhibition [1]	inhibition [2]	inhibition [3]	XI50 (mole fraction) [4]	XI50 (mole fraction) [5]	XI50 (mole fraction) [6]	XI50 (mole fraction) [7]	XI50 (mole fraction) [8]	SMILES
< 25%	< 25%	< 25%	–	–	–	–	–	CCOC(=O)CCCNC(=O)C(=O)CCCCCCCCCCCC(=O)O
–	–	–	0.036	–	–	–	–	CCCCC/C=C\C/C=C\C/C=C\C/C=C\CCCC(=O)C(F)(F)F
63.6%	< 25%	81.1%	–	–	–	–	–	CCCCCCOc1ccc(OCCCC(=O)C(=O)NCCCC(=O)O)cc1
< 25%	< 25%	< 25%	–	–	–	–	–	Cc1ccc(S(=O)(=O)NCCCCCCCCCCC(=O)C(=O)NCCCC(=O)O)cc1
> 85%	< 25%	< 25%	–	0.023	–	–	–	CCCCCCCCc1ccc(OCCCC(=O)C(=O)NCCCC(=O)O)cc1
–	–	< 25%	–	–	0.024	–	–	CCCCCCCCCCCCCCC(=O)C(=O)NCCCC(=O)O
> 85%	33.8%	95.1%	–	0.02	–	0.013	–	CCCCCCOc1ccc(CCCCC(=O)C(=O)NCCCC(=O)OCC)cc1
49.3%	40.6%	94.7%	–	–	–	0.014	–	CCCCCCCCc1ccc(OCCCC(=O)C(=O)NCCCC(=O)OCC)cc1
88%	< 25%	82.5%	–	0.013	–	–	–	CCCCCCOc1ccc(OCCCC(=O)C(=O)NCCCCC(=O)O)cc1
> 85%	< 25%	< 25%	–	0.016	–	–	–	CCCCCCOc1ccc(CCCCC(=O)C(=O)NCCCC(=O)O)cc1
59.3%	< 25%	< 25%	–	–	–	–	–	CCOC(=O)CCCNC(=O)C(=O)CCCCCCCCCCNS(=O)(=O)c1ccc(C)cc1
–	–	–	–	–	0.022	–	0.027	CCCCCCCCCCCCCCC(=O)C(=O)NCCCC(=O)OCC
